Rows were chosen to be rich in hits. Some 3.8% of all compounds tested hit in one or more screens of this group.
Granule exo inh: LAMP-1 surface exposure blockers, TALL-104 cells – cell-based, flow cytometry, MLPCN library, primary screen; TALL-104 LAMP-1 surface exposure; cells stimulated with thapsigargin and PMA; inhibition, % at 10 µM; 360,000 tested, 0.66% active;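 active = inhibition above about 55%, limit read from the data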
V-ATPase pH: regulators of yeast V-ATPase proton pumping, primary screen, pHLuorin cytosolic pH fluorescence; S. cerevisiae; response, % at 10 µM; 350,000 tested, 0.37% active; in the data active = response mostly above about 7.3%, no sharp cut-off; inactive = mostly below about 5.4%; note: actives read high
T cell modulator: modulators of CD8 T cell-vesicle binding, primary screen, mouse 2C CD8+ T cells, flow cytometry. AID 2052, 2009. response (vesicle binding), % at 7 µM. 330,000 tested, 0.068% active. 2C CD8+ T cell-vesicle binding; active compounds read low;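 active = response, share of CD8 T cells binding vesicles, and their 90th percentile fluorescence all below set limits, cut at about 80% in these data, passing the limit was not always enough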;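 note: values below 100% mean blocked vesicle binding to the CD8+ T cells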
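Material: 2C TCR transgenic mouse naive CD8+ T cells, MACS-purified. Also added: QL9-charged Drosophila Ld/ICAM-1/B7-1 vesicles. Timing: binding 1.5 h at 37 °C. Measured by: high-throughput flow cytometry with anti-B7-1 and anti-CD8 staining. Read-out: percent CD8+ FL2 mean versus row control. Controls: Unloaded micro-vesicles (low), QL9 vesicles with 0.7% DMSO (high).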
rCAG RNA binder: binders of r(CAG) RNA repeats, primary screen, biochemical, fluorescence; r(CAG) RNA repeat, TO-PRO-1 dye displacement fluorescence; inhibition, % at 3 µM; 370,000 tested, 1.3% active;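 active = inhibition above the plate cutoff, the mean of all test compounds on that plate plus 3 SD, cut at about 35% in these data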;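 note: 0% = DMSO alone and 100% = 100 µM mitoxantrone as full dye displacement; higher means more dye released from RNA so lower well fluorescence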
MPTP block: mitochondrial permeability transition pore inhibitors, primary screen, biochemical, isolated mouse mitochondria, absorbance. Ca2+ swelling absorbance, 30 min. inhibition, % at 10 µM. AID 602449, 2012. 360,000 tested, 1.4% active;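 active = inhibition of 50% or more, scaled per plate between neutral and stimulator controls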;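 note: 0% = DMSO wells given calcium and 100% = 1 mM EGTA wells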
B2AR ag: beta2AR agonists driving receptor internalization, primary screen, cell-based, FAP fluorogen, flow cytometry; Beta-2 adrenergic receptor (Homo sapiens), P07550; Am2.2-beta2AR cells; response, % (concentration not given with the values); 340,000 tested, 0.43% active; AID 504454, 2011;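 active = response above a set limit, near 3 SD of response in nonfluorescent compounds, cut at about 42% in these data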
Target sequence (P07550 whole entry, looked up): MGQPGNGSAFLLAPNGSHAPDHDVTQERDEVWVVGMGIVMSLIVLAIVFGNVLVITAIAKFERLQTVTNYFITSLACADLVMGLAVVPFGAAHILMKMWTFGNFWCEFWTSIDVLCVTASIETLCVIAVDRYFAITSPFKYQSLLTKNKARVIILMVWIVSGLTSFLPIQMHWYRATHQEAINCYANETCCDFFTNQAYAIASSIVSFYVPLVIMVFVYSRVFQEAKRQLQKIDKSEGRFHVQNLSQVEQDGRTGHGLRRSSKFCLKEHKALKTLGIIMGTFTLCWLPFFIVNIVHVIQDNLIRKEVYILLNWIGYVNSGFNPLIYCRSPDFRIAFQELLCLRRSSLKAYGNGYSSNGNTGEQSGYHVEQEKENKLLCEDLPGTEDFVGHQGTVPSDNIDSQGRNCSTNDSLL
B2AR ag CP1: beta2AR agonists via receptor internalization, confirmation, cell-based, FAP fluorogen, flow cytometry, single point, cherry pick 1; shares compounds with B2AR ag; Am2.2-beta2AR cells, FAP surface receptor; active compounds read low; percent response (surface receptor), % at 10 µM; 1,100 tested, 25% active; AID 540358, 2011;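 active = surface receptor percent response at or below 58%, roughly 3 SD from nonfluorescent compounds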
FAP fluor counter: fluorescence artifact in beta-2AR agonist FAP counterscreen. shares compounds with B2AR ag. Am2.2 cells, FAP fluorogen flow cytometry; active compounds read low. calls only at 10 µM. 1,100 tested, under 10 active. AID 588765;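 active = percent response below a set limit in fluorescence channel 1 and below 50% in channel 8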
* = called active by the depositor; i = inactive; u = inconclusive; x = not tested or not shown.

SMILES	Granule exo inh	V-ATPase pH	T cell modulator	rCAG RNA binder	MPTP block	B2AR ag	B2AR ag CP1	FAP fluor counter
O=C(N/N=C/c1ccc(O)c([N+](=O)[O-])c1)C(O)(c1ccccc1)c1ccccc1	-14.6	-1.3	221.6	26.3	-0.7	7.4	x	x
COc1cc(COCC(O)CN2CCN(CCN3C(=O)c4cccc5cccc(c45)C3=O)CC2)cc(OC)c1OC (stereo not drawn)	1.9	x	323.9	-6.5	2.8	10.1	x	x
CC(C)c1ccc(NC(=O)C(c2ccc3c(c2)OCO3)N2CCC3(CC2)OCCO3)cc1 (stereo not drawn)	0.1	-1.5	156.1	1.0	-0.4	8.0	127.4	i
CCc1ccc(CN2CCC(Oc3ccc(C(=O)N4CCCC4)cc3)CC2)cc1	-1.0	-1.0	0.0	-12.2	-0.3	82.0*	9.0*	i
CCC(C)NC(=O)c1c(N)n(/N=C/c2cccnc2)c2nc3ccccc3nc12 (stereo not drawn)	17.4	-7.0	192.0	1.9	-0.1	47.8*	84.0	i
COC(=O)[C@]1(C)CCC[C@@]2(C)C3CC[C@@]4(C)C[C@]3(CCC21)CC(=O)N4 (stereo partly drawn)	-6.2	1.2	810.8	-9.6	2.4	5.0	x	x
O=C(Nc1ccc(F)cc1)c1cccc(N2C(=O)c3ccccc3C2=O)c1	3.6	-3.2	168.7	0.3	-0.3	-10.2	100.0	i
COC[C@@H](OC(C)=O)[C@H]1OCc2ccccc2[C@@H]1/C=C/c1ccccc1	x	x	x	5.1	x	x	x	x
COC(=O)c1cc(NC(=O)NC2CCCCN(Cc3ccc(Cl)cc3)C2=O)cc(C(=O)OC)c1 (stereo not drawn)	x	x	x	7.8	x	x	x	x
O=c1[nH]c2ccccc2cc1CN(Cc1ccco1)S(=O)(=O)c1ccccc1	3.7	-1.8	542.3	2.1	-1.5	-22.2	160.4	i
Cc1nn(-c2ccccc2)c(C)c1/C=N\N1CCN(Cc2ccccc2Cl)CC1	x	x	x	-1.3	x	x	x	x
Cc1ccc(CS(=O)(=O)c2nc3c(c(N(C)C)n2)CCCC3)cc1	0.7	0.2	324.6	-4.3	-0.9	73.0*	27.0*	i
CCC1CCCCN1CC(=O)Nc1cc(C)nn1-c1nc(C)cc(C)n1 (stereo not drawn)	1.3	-4.9	369.6	-7.4	-0.2	-12.5	122.7	i
N#Cc1c(NC(=O)c2ccccc2)sc2c1CCC2	4.3	-2.3	545.5	3.1	0.0	-0.9	x	x
O=C(Cn1cc(C(F)(F)F)cc(Cl)c1=O)NCCc1ccc(Cl)cc1Cl	-0.8	-0.6	206.1	-5.7	0.7	55.2*	86.6	i
CN(CCOC(=O)c1cc2ccccc2o1)C1CN(Cc2cn(Cc3ccc([N+](=O)[O-])cc3)nn2)S(=O)(=O)C1 (stereo not drawn)	x	x	x	1.8	x	x	x	x
COc1cccc2sc3cc(C#CC4(O)CCCCC4)ccc3c(=O)c12	0.9	-1.7	334.9	12.1	0.5	50.2*	97.7	i
Cc1noc(C)c1COc1ccccc1C(=O)N1CCN(S(=O)(=O)c2ccccc2Br)CC1	-13.2	-0.7	x	3.1	-1.5	70.9*	92.3	i
CCOC(=O)c1cnc2c(ccc3ccccc32)c1NCCCN(C)C	1.8	0.8	349.9	8.7	1.2	-1.2	x	x
Cc1ccc(S(=O)(=O)c2ccc([N+](=O)[O-])cn2)cc1	13.9	2.4	178.5	-2.3	-1.5	65.0*	73.2	i
OC[C@@H]1CC[C@@H]2O[C@H](CCc3ccc(-c4ccc(F)cc4)cc3)[C@@H](n3cc(C4CC4)nn3)C[C@@H]2O1	x	x	x	7.6	x	x	x	x
O=C(Cc1sc(-c2ccccc2Cl)nc1-c1ccccc1)Nc1ccccc1	4.6	-1.8	158.7	3.3	-5.6	6.9	x	x
COc1ccc(C(C)=O)cc1COc1ccc(Cl)cc1Cl	0.2	-0.7	224.5	1.1	0.4	49.7*	56.5*	i
Cc1ccc(-c2nc(NC(=O)c3nn(C)cc3[N+](=O)[O-])sc2C)cc1	11.9	2.4	304.2	4.2	0.5	104.1*	9.7*	i
CC(=O)Oc1c(Br)cc(N(C(C)=O)S(=O)(=O)c2ccccc2)c2ccccc12	51.9	-4.5	137.8	5.8	1.6	59.9*	107.4	i
SMILES	Granule exo inh	V-ATPase pH	T cell modulator	rCAG RNA binder	MPTP block	B2AR ag	B2AR ag CP1	FAP fluor counter
Cc1ccc(-c2cc(-c3nnc(SCC(=O)Nc4ccccc4-c4ccccc4)n3N)[nH]n2)cc1	x	x	x	6.7	x	x	x	x
FC(F)(F)c1ccccc1Cc1c(-c2ccco2)nc2c3ccccc3ccn12	x	x	x	19.4	x	x	x	x
O=C(CN1CCN(Cc2ccccc2Cl)CC1)N/N=C\c1ccccc1F	x	x	x	-0.3	x	x	x	x
Cc1ccc(C)c(NC(=S)c2ccccn2)c1	4.2	1.6	276.2	-0.5	-0.5	-1.6	114.0	i
COC(=O)c1ccc(NC(=O)COc2ccc(S(=O)(=O)N3CCCCC3)cc2)cc1	1.1	-4.7	353.4	-2.2	-2.2	87.0*	9.0*	i
COc1ccc(NC(=O)CSc2nnc(COc3ccccc3)n2Cc2ccco2)cc1OC	3.0	-1.0	438.1	1.8	4.3	2.3	x	x
O=C(O)c1ccc(C=Nn2c(-c3ccc(F)cc3)n[nH]c2=S)cc1	x	x	x	3.1	x	x	x	x
COC(=O)[C@H](CC(C)C)N(CCc1cn(Cc2ccc(C)cc2)nn1)S(=O)(=O)c1ccc(F)cc1Br	x	x	x	3.0	x	x	x	x
COc1ccc(C2C(C#N)=C(N)Oc3c2sc2nc(C)cc(C)c32)cc1 (stereo not drawn)	0.3	-4.7	262.0	8.2	5.3	80.2*	43.4*	i
CCc1nc(N[C@H](C(=O)O)C(C)CC)c2oc3ccccc3c2n1 (stereo partly drawn)	-1.2	-2.5	177.9	10.8	-0.6	3.9	x	x
CCc1ccc(CN2CCC(Oc3ccc(C(=O)N4CCCCC4)cc3)CC2)cc1	10.0	4.0	506.6	-12.4	2.0	67.4*	40.0*	i
CN=CC1=C(O)c2ccccc2C1=O	-1.2	0.7	251.7	-1.1	-1.5	-11.2	x	x
COc1ccccc1N1CCN(C(=O)c2ccc3c(c2)nc(C)n3-c2cc(OC)c(OC)c(OC)c2)CC1	x	x	x	1.3	x	x	x	x
COC(=O)[C@]12C[C@H](CC(=O)NCc3ccc(C)o3)C(=O)N(Cc3ccccc3)C1=C[C@H](C(C)(C)C)O[C@@H]2C	x	x	x	3.7	x	x	x	x
COc1ccc(CCNC(=O)Cc2cccc(C(F)(F)F)c2)cc1OC	-6.0	-3.7	163.8	-6.2	-3.9	83.3*	102.3	i
COCCOC1CCN(C(=O)C2CCC(=O)N(CCc3cccc(F)c3)C2)CC1 (stereo not drawn)	u	-2.3	412.7	-3.0	-3.6	3.3	x	x
CCOC(=O)CN1C(=O)[C@]2(OCCC=C[C@H]2C)c2ccccc21	x	x	x	0.0	x	x	x	x

Screening results as filed in PubChem.
